A selection: hits, their analogues and other compounds. The true share with any hit is near 2%.
SUMO1-SIM PPI: SUMO1-SIM interaction modulation | P63165 | SUMO1 binding to a labelled peptide, TR-FRET, 1 h | AID 602429 | inhibition, % at 20 µM | 0.33% of 360,000 active; in the data active = inhibition above about 37%
DNMT1 block: blocks human DNA methyltransferase DNMT1; 0.83% of 360,000 active; P26358; AID 588458; DNMT1 molecular beacon, Hinp1I cleavage, fluorescence; inhibition (reported as % activation of signal), % at 10 µM; in the data active = inhibition above about 50%
LMPTP inh: LMPTP (human) inhibition. P24666. recombinant LMPTP-A, OMFP fluorogenic substrate, fluorescence intensity. inhibition, % at 20 µM. 0.22% of 360,000 active;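 active = compounds that cut the enzyme signal by at least half of the control window in the single-dose screen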
Target sequence (P24666 whole entry, looked up): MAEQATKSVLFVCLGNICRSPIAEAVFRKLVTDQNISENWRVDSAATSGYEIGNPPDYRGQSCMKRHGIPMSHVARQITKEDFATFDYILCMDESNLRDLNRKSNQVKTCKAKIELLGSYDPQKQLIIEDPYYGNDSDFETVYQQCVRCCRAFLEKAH
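Material: LMPTP-A; amount: 0.625 nM enzyme; doses: single 20 µM dose; times: reaction 50 min, room temperature, dark; technique: fluorescence intensity of OMFP turnover product; benchmarks: no-enzyme and uninhibited controls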
Scp1 inh: blocks human Scp-1 phosphatase activity. Q9GZU7. inhibition, % at 20 µM. 0.88% of 340,000 active. Recombinant Scp1, phosphopeptide, malachite green phosphate absorbance;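 active = inhibition above about 50% at 20 µM, limit read from the data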
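Test system: SCP-1 phosphatase catalytic domain, residues 76-261; measured by: colorimetric phosphate reagent with accelerator and stabiliser, absorbance at 630 nm; timing: enzyme reaction 45 min at room temperature, colour 5 min, stabilisation 30 min; also added: Phosphorylated 17-residue peptide substrate; compound dosing: one concentration, 20 µM, with 1.0% DMSO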
CSN deneddyl inh: CSN deneddylation inhibition | inhibition, % at 12.5 µM | Purified CSN, SCF-Nedd8-OG deneddylation, fluorescence polarization | 0.38% of 360,000 active | Q92905 | AID 651999;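 active = pattern-corrected inhibition above about 35%, with an unprinted fluorescence ratio check between 0.5 and 1.5, limit read from the data, passing the limit was not always enough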
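Test system: Human Csn5 produced in HEK293T cells | Compound: 12.5 µM single point | Times: 90 min, room temperature | Signal: Fluorescence polarization readout | Read-out basis: % inhibition of substrate cleavage by Csn5 | Controls: no-enzyme wells high, enzyme-with-substrate wells low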
STEP block: inhibitors of human striatal-enriched phosphatase STEP; P54829; inhibition, % at 20 µM; recombinant STEP, OMFP fluorogenic substrate, fluorescence; 0.25% of 360,000 active;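 active = inhibition at 20 µM, scaled per plate between control wells, above about 37%, limit read from the data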
Target sequence (P54829 whole entry, looked up): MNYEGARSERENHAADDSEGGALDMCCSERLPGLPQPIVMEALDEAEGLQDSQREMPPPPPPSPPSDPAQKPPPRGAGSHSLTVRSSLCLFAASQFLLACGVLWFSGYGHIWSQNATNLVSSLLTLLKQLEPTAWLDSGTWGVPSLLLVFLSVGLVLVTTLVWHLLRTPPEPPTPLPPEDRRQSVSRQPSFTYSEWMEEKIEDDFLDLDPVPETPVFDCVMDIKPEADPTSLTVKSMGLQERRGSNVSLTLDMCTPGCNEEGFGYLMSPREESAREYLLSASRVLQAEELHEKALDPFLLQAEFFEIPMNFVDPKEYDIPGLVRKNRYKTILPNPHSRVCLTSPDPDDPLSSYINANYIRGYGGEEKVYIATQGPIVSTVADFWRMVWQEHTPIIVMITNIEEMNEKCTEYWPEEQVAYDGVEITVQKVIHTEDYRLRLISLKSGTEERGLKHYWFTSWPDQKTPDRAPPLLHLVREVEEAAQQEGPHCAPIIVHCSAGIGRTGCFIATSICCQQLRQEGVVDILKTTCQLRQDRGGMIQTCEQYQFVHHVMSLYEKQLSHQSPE
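Material: STEP (striatal-enriched tyrosine phosphatase) enzyme, cell-free; Compound dosing: 20 µM single dose in 1% DMSO; Technique: fluorescence read at 480 nm ex / 540 nm em; Times: reaction 20 min, ambient temperature; Medium: 50 mM Bis-Tris pH 6.0 with 2.5 mM DTT and 0.005% Tween 20; Also added: OMFP at 25 µM.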
Scp1 confirm: confirmation of human Scp-1 phosphatase inhibitors; shares compounds with Scp1 inh; recombinant SCP-1 catalytic domain, phosphate release, malachite green absorbance; inhibition, % at 20 µM; 61% of 2,500 active
MG interference: counter-screen for Scp-1 inhibitors: colorimetric interference; shares compounds with Scp1 inh; Colorimetric interference counterscreen, malachite green absorbance 630 nm; apparent inhibition (interference), % at 20 µM; 2,500 tested, under 10 active;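 also: compounds added after enzyme reaction finished so only phosphate colour detection is probed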
Scp-1 Tm shift: binds human Scp-1, shifting its melting temperature; shares compounds with Scp1 inh; Recombinant SCP1, Sypro Orange thermal shift Tm; thermal shift relative to vanadate control, % at 40 µM; 25% of 1,500 active;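 active = substances whose mean melting-temperature shift, as a percentage of the reference inhibitor's shift, reaches about 5.3%, limit read from the data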
Each line names hits and unclear results; the compound was inactive in the other large screens (follow-up assays come after a bar, where shown).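 The calls were made as follows, unless noted: active = inhibition of at least 30% at 20 µM; inactive = the rest.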

CCOC(=O)c1sc2nc(CSc3ccccc3Cl)[nH]c(=O)c2c1C	none
CC(=O)c1ccccc1C(=O)N1CCCC(N2CCN(Cc3ccc4c(c3)OCO4)CC2)C1 (stereo not drawn)	Scp1 inh 65 | Scp1 confirm inactive | MG interference inactive
CC12CCC(O)CC1=CCC1C2CCC2(C)C1CCC21CCC(=O)O1 (stereo not drawn)	none
CN(C)C1CCN(C(=O)c2cccc(OC3CCN(S(=O)(=O)N(C)C)CC3)c2)C1 (stereo not drawn)	none
O=C(CCCc1c[nH]c2ccccc12)Nc1ccc2ccccc2c1	Scp1 inh 58.5 | Scp1 confirm inactive | MG interference inactive
COc1ccc(N2CCN(C(CNC(=O)CC(C)(C)C)c3ccc4c(c3)OCO4)CC2)cc1 (stereo not drawn)	Scp1 inh 64 | Scp1 confirm inactive | MG interference inactive
Cc1cc(C(=O)N/N=C/c2cc(Br)cc(Br)c2OC(=O)c2cccc(F)c2)n[nH]1	LMPTP inh 65, Scp1 inh 87
CCOC(=O)C1(C)C(C(=O)OC)=C(c2ccc(OC)cc2)c2ccccc2N1C(=O)OC (stereo not drawn)	Scp1 inh 95.6 | Scp1 confirm 56.5 | MG interference inactive | Scp-1 Tm shift inactive
Clc1ccc(Sc2oc(/C=N/n3cnnc3)cc2Br)cc1	Scp1 inh 98 | Scp1 confirm inactive | MG interference inactive
O=C(Nc1nc(-c2ccccc2)cs1)C1CCCN(S(=O)(=O)c2cccc([N+](=O)[O-])c2)C1 (stereo not drawn)	none
CCCc1ccc(C(=O)NNC(=O)c2ccc(Br)cc2)cc1	Scp1 inh 94 | Scp1 confirm 81 | MG interference inactive | Scp-1 Tm shift inactive
O=C(O)CNC(=O)CC1S/C(=N/N=C2/NC(=O)CS2)NC1=O (stereo not drawn)	Scp1 inh 71.6 | Scp1 confirm 68.6 | MG interference inactive | Scp-1 Tm shift inactive
O=C(Nc1cc2c(cc1Cl)OCCCO2)c1ccco1	none | Scp1 confirm inactive | MG interference inactive
CCCCC(=O)Nc1nnc(SCC(=O)NCC2CCCO2)s1 (stereo not drawn)	none
COCCNc1nnc(Cc2ccc(OC)c(OC)c2)c(=O)[nH]1	none
CCCc1cc(=O)oc2cc(OCC(=O)NC(Cc3c[nH]c4ccc(O)cc34)C(=O)O)c(Cl)cc12 (stereo not drawn)	Scp1 inh 55 | Scp1 confirm 51 | MG interference inactive | Scp-1 Tm shift 11
Cc1ccc(S(=O)(=O)N(CC(=O)N/N=C/c2ccco2)Cc2ccccc2)cc1	none
Cc1cccc(NC(=S)NC(=O)CC2CC(C)(C)OC2=O)c1 (stereo not drawn)	none | Scp1 confirm inactive | MG interference inactive
Cc1cccc(OCC(=O)N=Nc2c(O)[nH]c3ccc([N+](=O)[O-])cc23)c1	none (no result: SUMO1-SIM PPI, DNMT1 block, LMPTP inh, CSN deneddyl inh, STEP block)
CC(C)S(=O)(=O)C1=NSC2=NC(=O)/C(=C\c3ccc(-c4cccc(C(=O)O)c4)o3)C(=N)N21	Scp1 inh 65 | Scp1 confirm 68 | MG interference inactive | Scp-1 Tm shift inactive
CCC1(c2ccccc2)NC(=O)N(CC(=O)NCc2ccncc2)C1=O (stereo not drawn)	none
COc1cc(C(=O)NCc2nnc(SCC(=O)NCc3ccco3)o2)cc(OC)c1OC	none
Cn1c(=O)c(NC(=O)c2ccccc2)c2n(c1=S)CCCCC2	Scp1 inh 55 | Scp1 confirm 36 | MG interference inactive | Scp-1 Tm shift inactive
COc1ccc(/C=C/C(=O)OCC(=O)Nc2c(C)cccc2C)cc1	none
C/C(=N\NC(=O)Cc1ccccc1Cl)c1cccnc1	none
O=C(O)C1Nc2c(C(F)(F)F)ccc(Cl)c2C2C=CCC12 (stereo not drawn)	none
Cn1cnc(C(=O)N2CCN(c3ccccc3)CC2)c1C(=O)N1CCN(c2ccccc2)CC1	Scp1 inh 96 | Scp1 confirm 84 | MG interference inactive | Scp-1 Tm shift inactive
O=C(N/N=C/c1cccnc1)c1cccc(NC(=O)c2ccc(Cl)cc2)c1	SUMO1-SIM PPI 66, Scp1 inh 82, CSN deneddyl inh 110, STEP block 97 | Scp1 confirm 65 | MG interference inactive | Scp-1 Tm shift inactive
O=C(Nc1ccc(Br)cc1Cl)c1cnccn1	Scp1 inh 68 | Scp1 confirm 55 | MG interference inactive | Scp-1 Tm shift 8.8
C=CC#CC1(O)CC(C)[N+](C)(C)CC1C (stereo not drawn)	Scp1 inh 104 | Scp1 confirm 78 | MG interference inactive | Scp-1 Tm shift inactive
CCOc1ccccc1OCCCC(=O)NNC(=O)c1ccc(F)cc1	Scp1 inh 58.7 | Scp1 confirm inactive | MG interference inactive
O=C(C1CCCCN1S(=O)(=O)c1ccccc1[N+](=O)[O-])N1CCCCC1 (stereo not drawn)	none
O=C(O)c1cccc(-c2ccc3c(c2)OCO3)c1	none
C[C@H](CO)N1C[C@H](C)[C@@H](CN(C)Cc2ccc(-c3ccccc3)cc2)Oc2c(NS(=O)(=O)c3cn(C)cn3)cccc2C1=O	Scp1 inh 69 | Scp1 confirm inactive | MG interference inactive
C[C@]12CCC3C(CC=C4C[C@@H](O)CC[C@@]43C)C1CCC2[C@]1(C)CCC(=O)O1 (stereo partly drawn)	Scp1 inh 58 | Scp1 confirm inactive | MG interference inactive
Cc1nc(C)c(NC(=O)OC(C)C)cc1NC(=O)OC(C)C	none
Cc1ccc(S(=O)(=O)N[C@H](C(=O)OCC(=O)NC(=O)NCc2ccco2)C(C)C)cc1	Scp1 inh 62 | Scp1 confirm inactive | MG interference inactive
Cc1[nH]n(-c2ccccc2)c(=O)c1/C=N/NC(=O)c1cccc([N+](=O)[O-])c1	none
O=C(Nc1ccc(Cl)cc1)OCc1cn(-c2ccc(Cl)cc2)nn1	Scp1 inh 84.0 | Scp1 confirm inactive | MG interference inactive
CCCNC(=O)C1(C)CCN1C(=O)Cc1ccc(C(C)C)cc1 (stereo not drawn)	none (no result: Scp1 inh)
COc1ccc(C(=O)CSc2nnc(NC(=O)C3CC(=O)N(c4ccccc4C)C3)s2)cc1 (stereo not drawn)	none
Cc1ccccc1C(=O)NC1CCSC1=O (stereo not drawn)	Scp1 inh 64 | Scp1 confirm inactive | MG interference inactive
